Assay: Toxicity liver stage against HepG2, at 10uM
Type: cell-based
Set-up: test concentration 10 uM, cell line HepG2-A16-CD81EGFP
Settings: human, HepG2-A16-CD81EGFP cells; read-out: INHIBITION
In short: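 Uninfected HepG2-A16-CD81EGFP cells, 3 × 10^3 per well, 1536-well, plated on prespotted compound at 10 μM final, parasite-free screening media added to match infected plates; puromycin 10 μM positive, DMSO 0.5% negative; run in parallel with 48 h PbLuc assay at 37 °C, 5% CO2; viability by CellTiter-Glo luminescence, normalized to controls.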

Row | Compound | cytotoxicity at 10 µM [%]
1 | COc1ccc2c(c1)nc1n2[C@@H](CNCc2ncccc2C)COC1 | 3.1
2 | Cc1ccc(NC(=O)Nc2c[nH]c(=O)[nH]c2=O)c(C)c1 | 18.2
3 | COC(=O)[C@H](C)NC(=O)Cn1ccc2ccc(F)cc21 | -0.112
4 | O=c1c(NCc2ccncc2)c(NCC(O)CN2CCOCC2)c1=O (stereo not given) | -44
5 | O=c1cc2c(nn1CN1CCSCC1)CCC2 | -4.86
6 | CC(C)n1ccc2c(C(=O)NC3CN4CCC3CC4)cccc21 (stereo not given) | -54.2
7 | Cn1cccc1C(O)CNS(=O)(=O)c1ccccc1F (stereo not given) | -14.6
8 | CCc1ccc(S(=O)(=O)N2CCN(CCn3ccnc3)CC2)cc1 | -8.81
9 | Cn1nc(N2CCCC(C(=O)Nc3nc4ccccc4[nH]3)C2)ccc1=O (stereo not given) | 1.08
10 | c1ccc(-c2nnn3c2COC(CNCc2ccccn2)C3)cc1 (stereo not given) | 0.595
11 | O=c1[nH]nc2c(S(=O)(=O)N3CCCCC3)cccn12 | 2.41
12 | O=S(=O)(c1ccc(F)cc1)n1cc(Cl)cn1 | 0.0667
13 | Cc1cc(-c2cnc(N3CCSCC3)nc2C(C)C)on1 | 16.8
14 | CC(=O)Nc1ccc(CN2CCCC(c3cc4ncccc4[nH]3)C2)cc1 (stereo not given) | 0.99
15 | Cc1cc(-c2nccs2)nc(C2CCN(Cc3cccs3)CC2)n1 | 6.81
16 | CCn1nc(C)c(CN(Cc2ccccn2)Cc2ccccc2Cl)c1C | 5.17
17 | CCOc1c(Br)cc(CNC(C)c2nnc3n2CCC3)cc1OC (stereo not given) | -40.9
18 | O=C(NCc1ccc(C(=O)O)o1)c1ccc(F)cc1 | 13.2
19 | COCCCS(=O)(=O)N1CCN(Cc2cccn2C)CC1 | -9.53
20 | Cc1cc(N(C)C)nc(N2CCn3c(C)nnc3C2)n1 | -5.14
21 | CC(C)(C)c1cn2c(n1)C(CNCc1cnn3ccccc13)CCC2 (stereo not given) | -13.4
22 | COCCOCC(=O)NC1CCN(c2ccccn2)CC1 | -0.555

Row | Compound | cytotoxicity at 10 µM [%]
23 | CC(C)c1noc(C[S+]([O-])CC(=O)Nc2ccc(F)c(F)c2)n1 (stereo not given) | -8.82
24 | CC(Cc1c(F)cccc1F)NC(=O)NCc1ncnn1C (stereo not given) | 12.9
25 | CCN(C)Cc1cccc(CNC(=O)NCCc2ccccn2)c1 | 2.8
26 | CCCN(CCC)C(=O)c1cnn(C)c1C | -128
27 | CN(Cc1cc(Br)cn1C)C(=O)Cc1cccc(O)c1 | -4.99
28 | COC(=O)c1cccc(CNC(=O)CC(F)(F)F)c1 | 17.4
29 | O=C(CCC1CCCO1)NCCCO (stereo not given) | 11.2
30 | CCN(CC1COc2ccccc2O1)C(=O)C1=NN(C)C(=O)CC1 (stereo not given) | -39.6
31 | CSCC(C)N(C)S(=O)(=O)c1ccc(Cl)cc1C#N (stereo not given) | -41.5
32 | CCCOc1ccc2c(c1)OCC(C(=O)NC(C)Cn1ccnc1)=C2 (stereo not given) | -4.03
33 | COC(=O)C(CNC(=O)Nc1nncs1)Cc1ccc(O)cc1 (stereo not given) | 16.9
34 | CC(Nc1nc2c(cnn2C)c(=O)[nH]1)c1ccc2c(c1)CCCC2 (stereo not given) | 9.62
35 | Cc1ccccc1CCCN(Cc1ccccn1)S(C)(=O)=O | 9.53
36 | Cc1cnc(CN(Cc2ccc(Cl)s2)C2CCN(C)C2)o1 (stereo not given) | 14.5
37 | CC(CNC(=O)N1CCNC(=O)CC1)Cc1cccs1 (stereo not given) | -5.62
38 | CCS(=O)(=O)NCc1cc(Br)c(OC)c(OC)c1 | -6.83
39 | O=C(c1ccncc1)N1CCCC1C1CCN(Cc2ccccc2)CC1 (stereo not given) | 7.43
40 | O=C(c1ccoc1)N1CCCC1C1CCN(Cc2ccccc2)CC1 (stereo not given) | -10.6
41 | Cc1cccc(OC2CCN(c3ccc(C#N)cn3)CC2)n1 | 15.5
42 | COCC(NC(=O)c1cn(-c2cccc(Cl)c2F)nn1)C1CC1 (stereo not given) | 11.1
43 | CCCc1ccc(S(=O)(=O)NC2(CC(N)=O)CCC2)cc1 | 17.9
44 | CCc1cc(CNC(=O)NCc2ccc(N3CCCCC3)cc2)on1 | 1.27

Row | Compound | cytotoxicity at 10 µM [%]
45 | CC(c1nnc(-c2cccs2)o1)N1CCn2c(nnc2C2CC2)C1 (stereo not given) | 17.7
46 | Cc1ccc(C(=O)NCCCNS(C)(=O)=O)cc1-n1cccc1 | -10
47 | CN(C)C[C@@H]1C[C@@H]2CN(Cc3nccn3C)CC[C@@H]2N1CC1CC1 | -101
48 | CC(=O)N1CCO[C@@H]2CN(C(=O)NCc3ccccc3)CC[C@@H]2C1 | -97.7
49 | Cc1nc(CO[C@H]2CN(C(=O)c3cccnc3)[C@@H]3COC[C@H]23)cs1 | -110
50 | CN(C)CCN1CCO[C@@H]2CN(C(=O)Cc3ccsc3)CC[C@@H]2C1 | -119
51 | Cc1ccc(CN2CCn3c(CNS(C)(=O)=O)nnc3C2)s1 | -67.7
52 | Cc1ccc(C(=O)N2CC[C@@]3(C[C@@H](NS(C)(=O)=O)CCO3)C2)s1 | -73.9
53 | CC(C)CN1Cc2c(C(=O)NC3CC3)ncn2-c2ccccc2S1(=O)=O | -77.6
54 | Cc1cccc(CN2CCn3c(C(=O)N(C)C)cnc3C2)c1 | -69.5
55 | Fc1cnc(NCC2Cn3nnc(-c4ccccc4)c3CO2)nc1 (stereo not given) | -64.7
56 | CCOCC1CN(C(=O)Cc2ccccn2)Cc2cn(C)nc21 (stereo not given) | 1.86
57 | CC(=O)N1CCC2(CCN(C(=O)c3ccc(Cl)c(C(F)(F)F)c3)CC2)C1 | -4.48
58 | Cc1nccn1CCC(=O)N1CCCN(CCCc2ccccc2)CC1 | -13.6
59 | Cc1sc2nc(CCN)nc(N(CCN(C)C)CC3CCCO3)c2c1C (stereo not given) | -9.54
60 | CCOc1ccc2nc(CN3CCC(CNC(C)=O)C3)ccc2c1 (stereo not given) | -7.23
61 | COCc1noc(CN2CCCCC2CCc2cccs2)n1 (stereo not given) | 0.642
62 | Cc1ccc(-c2ccnc(NC(c3ncccc3C)C3CC3)n2)c(C)n1 (stereo not given) | 0.656
63 | CCOC(=O)CNc1nc(C(C)(C)C)nc2c1cnn2C | -12.8
64 | CC(c1ccon1)N(C)S(=O)(=O)NCc1ccccc1 (stereo not given) | -0.174
65 | CCN(CC)C(=O)c1ccc(Cl)c(NC(=O)c2cnc(C)cn2)c1 | -0.273
66 | Cc1ccc(CN2CCN(C3CCCC3)CC2CCO)o1 (stereo not given) | -6.05

Row | Compound | cytotoxicity at 10 µM [%]
67 | CCc1cc(N(C)Cc2[nH]nc3c2CCC3)nc(N2CCOCC2)n1 | 5.51
68 | Cc1nccn1CCN(C)c1cc(C(C)C)nc2ccnn12 | -3.88
69 | COc1cc(CN2CCC(O)(c3ccc(C)cn3)CC2)cc(Cl)c1OC | -132
70 | Cc1cc(N2CCN(C3CCSCC3)CC2)n2nc(C)c(C)c2n1 | 0.0879
71 | CC(C)N1CCCC(C(=O)N(C)CCCc2cnn(C)c2)C1 (stereo not given) | -8.03
72 | CC(C1CCN(Cc2c(Cl)cncc2Cl)CC1)N1CCN(C)CC1 (stereo not given) | -12.2
73 | COCCN1CCCC2(CCN(Cc3nnc(C4CC4)o3)C2)C1=O (stereo not given) | 0.15
74 | NC1CCN(C(=O)c2cnc(Cc3c(Cl)cccc3Cl)nc2O)C1 (stereo not given) | -0.803
75 | Cc1ncn(-c2cc(N3CCN(S(C)(=O)=O)CC3)ncn2)c1C | 6.23
76 | COCc1nc(C2CC2)nn1-c1cc(Cl)ccc1OC | -10.2
77 | Cc1cc(C(=O)N(C)Cc2ccn[nH]2)c(NC(=O)C(C)(C)C)s1 | 2.72
78 | Cc1noc(C(C)C)c1C(=O)NCc1cccc(CN(C)C)c1 | -8.23
79 | CN1CCN(C2CCN(CCOc3cccc(Cl)c3)CC2)C1=O | -2.83
80 | COc1ccc(-n2ccc(C(=O)NCCN3CCCCCC3)n2)cc1 | -3.84
81 | CC1CCCN(CCNC(=O)c2ccn(-c3cccc(F)c3)n2)C1 (stereo not given) | -3.25
82 | Cc1ccc(CN(C)C(=O)CN2CCCC(Cn3cncn3)C2)cc1 (stereo not given) | -6.41
83 | CCN1CCCC(CNC(=O)C2(c3cc(C)cc(C)c3)CCC2)C1 (stereo not given) | -10.7
84 | CCOCC(O)CN1CCN(C(=O)Cc2ccc3c(c2)CCC3)CC1 (stereo not given) | -15.5
85 | O=C(CCc1nccs1)N1CCN(c2ccccn2)CC1 | -19.7
86 | Cc1cc(C)c(CNC(=O)N2CCN(c3cnccn3)CC2)c(=O)[nH]1 | -2.58
87 | CCN1CCN(C2CCN(Cc3noc(C)n3)CC2)C1=O | -8.13
88 | Cc1nn(-c2ccccc2)cc1C(=O)N1CCCN2CCCC2C1 (stereo not given) | -2.21

Row | Compound | cytotoxicity at 10 µM [%]
89 | O=C1CCC(C(=O)NCc2nncn2-c2ccccc2)CN1 (stereo not given) | -12.7
90 | CCc1n[nH]c(C2CN(C(=O)CCc3cccs3)CCO2)n1 (stereo not given) | 5.73
91 | CCc1nc(C2CCCN(C(=O)CN(C)S(C)(=O)=O)C2)no1 (stereo not given) | -3.22
92 | Cc1nc(CN2CCCCC2Cn2cncn2)nc2ccccc12 (stereo not given) | -3.46
93 | COc1ccc(S(N)(=O)=O)cc1C(=O)N(C)Cc1cc(C)on1 | -4.3
94 | CCC(CO)NCc1ccc(-c2ccccc2)o1 (stereo not given) | 4.42
95 | c1cncc(-c2nccc(CN3CCCC3)n2)c1 | 2.34
96 | CCOC(=O)[C@]12CCCN(Cc3cccs3)C[C@H]1CN(C(C)=O)C2 | 4.13
97 | Cc1cc(CN2C[C@@H](C)[C@@]3(CCN(CC(=O)N(C)C)C3=O)C2)oc1C | 9.94
98 | CN1CCOCC2(CCCN(C(=O)c3ccc(-n4cccc4)cc3)C2)C1 (stereo not given) | -98
99 | Cc1ccc(N2C[C@@H]3CN(C(=O)c4ccccc4)CCO[C@@H]3C2)nn1 | -5.52
100 | O=C(NCc1ccccn1)[C@@]12CCO[C@@H]1CCN(Cc1ccccn1)C2 | -112
101 | Cc1cccc(CN2CCC3(CCCN(CC(=O)N(C)C)C3)C2)n1 (stereo not given) | -101
102 | COCCN1CCN(c2ccc(C)nn2)Cc2ccc(C)nc21 | -104
103 | Cn1cc(CN2CC[C@]3(C[C@H](Oc4ccccn4)CO3)C2)cn1 | 10.8
104 | c1cc(C2CC2)n2cnc(C3CN(Cc4ccncc4)CCO3)c2c1 (stereo not given) | 6.59
105 | Cc1nc(CN2CCCn3c(nc(Cn4cncn4)cc3=O)C2)cs1 | 3.75
106 | CN(Cc1cccnc1)Cc1cncc2c1CCN(c1ccccn1)C2 | -108
107 | Cc1nc(COC[C@H]2CC[C@H]3NCC[C@H]3O2)cs1 | -5.64
108 | c1cncc(OCc2n[nH]c3c2CN(Cc2cccs2)C3)c1 | -113
109 | O[C@@H]1CC(CNCC2CC2)(COc2cccnc2)C[C@@H]1O (stereo not given in full) | -2.64
110 | CCN(CC)S(=O)(=O)N1C[C@H]2CC[C@@H](C1)N(Cc1cscn1)C2=O | -21.1

— ChEMBL document CHEMBL4513216, “Probing the Open Global Health Chemical Diversity Library for Multistage-Active Starting Points for Next-Generation Antimalarials” (ACS Infect Dis, 2020)
